Assay results published in PMC3993932 (Molecular Pharmaceutics, 2014).

Assays:
[1] = In vitro release study by dialysis method; type: physicochemical
Method in brief: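 Micelles, free parent drug, or free prodrug were placed in a 20 kDa MWCO dialysis cassette against 500 mL PBS (20 mM, pH 7.4) at 37 °C. The sink was refreshed at each sampling. Free prodrug was taken from a 6 mM Tween 80/ethanol (1:4) stock and diluted in HEPES saline to a final 100 μM. Cassette contents were sampled over time and quantified by HPLC. Ct/C0 = e^–kt was fitted by nonlinear regression, and t1/2 = 0.693/k.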

[2] = system: human pancreatic cancer BxPC-3 cells; assay: Cell proliferation assay; type: cell-based; conditions: BXPC-3, 72 h
Method in brief: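 BxPC-3 cells were grown in RPMI with 10% FBS and penicillin/streptomycin at 37 °C under 5% CO2, then seeded in 96-well plates. Stocks were 1 mM (parent drug in PBS, prodrug in DMSO). Cells were exposed to 10–150 nM free or micellar test compound for 72 h. They were then fixed with 1% glutaraldehyde, stained with 0.1% crystal violet and dissolved in 10% acetic acid, with absorbance read at 595 nm. Viability was expressed as % of untreated wells.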

[3] = system: cytidine deaminase and cathepsin B; type: in vitro ADME, human; conditions: by 1 h; cathepsin B 5 U/mL, cytidine deaminase 15 μg/mL, pH 6.5, 37 °C
[4] = Pharmacokinetic study in mice bearing BxPC-3 xenografts; type: in vivo
Method in brief: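 Female nude mice carried BxPC-3 subcutaneous xenografts of 100–300 mm3 (3 per group). Mice received iv 25 mg/kg parent-drug equivalent as free drug in PBS, free prodrug in Tween 80/ethanol:PBS (1:4), or micelles. Retro-orbital blood was taken at 3–90 min. Samples were quenched with acetic acid, precipitated with acetonitrile, and analyzed by HPLC with internal standards for prodrug, parent and deaminated metabolite. t1/2, CLT and Vd,ss came from noncompartmental analysis.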

[5] = system: BxPC-3 xenografts; assay: Antitumor efficacy study in mice bearing BxPC-3 xenografts; type: in vivo; conditions: iv 10 mg/kg gemcitabine equivalent on days 0, 3, 7, 10
Method in brief: (§1)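 Female athymic nude mice (nu/nu, 5–6 weeks) received subcutaneous BxPC-3 cells (2 × 10^6 in matrigel/RPMI) in each flank. At 50–100 mm3, mice were randomized to untreated, free parent drug in PBS, or micellar prodrug groups (4 per group). Dosing was iv 10 mg/kg parent-drug equivalent on days 0, 3, 7 and 10. Tumor volume was measured by caliper as 1/2 × length × width², and body weight was tracked. Groups were compared by t-test.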

[6] = Body weight of treated mice in the efficacy study; type: in vivo; conditions: iv 10 mg/kg gemcitabine equivalent twice weekly for 2 weeks
Method in brief: as §1

[7] = system: tumor cells with wild-type hENT1 and deoxycytidine kinase; conditions: cell culture, tumor cells with wild-type hENT1 and deoxycytidine kinase ref 36; cited from earlier work
[8] = female, athymic nude (nu/nu), mouse, plasma, iv, 25 mg/kg

For `Nc1ccn([C@@H]2O[C@H](CO)[C@@H](O)C2(F)F)c(=O)n1` [gemcitabine, 2′,2′-difluorocytidine], the “release half-life (t1/2,release)” value ([1]; dialysis) was “about 15 min”, the “t1/2,release” value ([1]; dialysis 20 kDa MWCO, PBS pH 7.4, 37 °C, 0.693/k) was 14.4 min and the release rate constant ([1]; dialysis 20 kDa MWCO, PBS pH 7.4, 37 °C, free GemC18 in Tween 80/ethanol) was 2.920 h^–1. The EC50 [2] was 25 nM, the “conversion to dFdU” value [3] was 80% and the AUC [4, 8] was 18.8 µM·h. For the same compound, the Vd [4, 8] was 1.06 ± 0.132 L/kg, the CLT of gemcitabine ([4]; plasma gemcitabine, iv 25 mg/kg, mice) was 84.0 ± 4.0 mL/kg/min and the “effect on tumor growth” value [5] was “unable to arrest the tumor growth”. For the same compound, the “body weight / overt toxicity” value [6] was “no overt toxicity” and the EC50 [7] was “low nanomolar range”.
